Experimental data reported in ChEMBL document CHEMBL3603793, “Antimalarial activity of prodrugs of N-branched acyclic nucleoside phosphonate inhibitors of 6-oxopurine phosphoribosyltransferases” (Bioorg Med Chem, 2015).
pIC50, pKi: −log10 of the molar value.

How the values were obtained:
[1] = Cytotoxicity against human A549 cells after 4 days; format: cell-based
In short: (§1)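 Cells seeded in 96-well plates at 7,500 (A549) or 15,000 (C32, C32-TG) per well; compounds added at serial dilutions 24 h later. Incubated four days at 37°C, then trypsinized and counted with a Coulter Counter. CC50 is the concentration giving 50% proliferation versus untreated cells, obtained by extrapolation; mean ± SEM of two or three independent tests.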

[2] = Cytotoxicity against human C32 cells after 4 days; format: cell-based; in short: as §1
Plasmodium falciparum [3] = test: Antimalarial activity against chloroquine-sensitive Plasmodium falciparum D6 infected in erythrocytes assessed as inhibition of [3H]-hypoxanthine incorporation after 6 days; format: functional, organism-based
Plasmodium falciparum [4] = test: Antimalarial activity against chloroquine-resistant Plasmodium falciparum W2 infected in erythrocytes assessed as inhibition of [3H]-hypoxanthine incorporation after 6 days; format: functional, organism-based
[5] = Cytotoxicity against human HGPRT-deficient thioguanine-resistant C32TG cells after 4 days; format: cell-based; in short: as §1
[6] = Inhibition of Plasmodium falciparum HGXPRT by spectrophotometric assay
In short: (§2)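 Spectrophotometric assay at 25°C in 0.1 M Tris-HCl, 10 mM MgCl2, pH 7.4. PRib-PP was the variable substrate and guanine the fixed substrate at a saturating 60 μM. Values are apparent Ki, since only one concentration of the second substrate was used, calculated from Km(app) = Km(1+[I]/Ki(app)).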

[7] = target: T1, Hypoxanthine-guanine phosphoribosyltransferase (Homo sapiens, UniProt P00492); test: Inhibition of human HGPRT by spectrophotometric assay; in short: as §2
T1 sequence (P00492 whole entry): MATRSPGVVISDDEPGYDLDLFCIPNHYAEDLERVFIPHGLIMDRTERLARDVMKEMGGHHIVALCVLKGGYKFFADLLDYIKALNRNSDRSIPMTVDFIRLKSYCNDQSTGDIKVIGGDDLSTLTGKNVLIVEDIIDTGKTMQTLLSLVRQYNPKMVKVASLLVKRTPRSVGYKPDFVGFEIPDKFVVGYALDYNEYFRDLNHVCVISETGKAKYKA

Row | Compound | CC50 at 96 h [1] | CC50 at 96 h [2] | pIC50 (Plasmodium falciparum [3]) | pIC50 (Plasmodium falciparum [4]) | CC50 at 96 h [5] | pKi [6] | pKi [7]
1 | CCOC(=O)[C@H](Cc1ccccc1)NP(=O)(CCN(CCC(=O)OC)CCn1cnc2c(=O)[nH]cnc21)N[C@@H](Cc1ccccc1)C(=O)OCC | 70 µM | > 300 µM | 5.46 | 5.54 | 212 µM | – | –
2 | Nc1nc2c(ncn2CCN(CCP(=O)(O)O)CP(=O)(O)O)c(=O)[nH]1 | – | – | – | – | – | 6.00 | 5.70
3 | Nc1nc2c(ncn2CCN(CCP(=O)(O)O)CC(O)CO)c(=O)[nH]1 (configuration not stated) | – | – | – | – | – | 6.22 | 6.22
4 | O=c1[nH]cnc2c1ncn2CCN(CCP(=O)(O)O)CP(=O)(O)O | – | – | – | – | – | 5.22 | 5.00
5 | CCOC(=O)[C@H](Cc1ccccc1)NP(=O)(CCN(CCC(=O)OC)CCn1cnc2c(=O)[nH]c(N)nc21)N[C@@H](Cc1ccccc1)C(=O)OCC | > 300 µM | > 300 µM | 4.93 | 5.25 | > 300 µM | – | –
6 | CCOC(=O)[C@H](Cc1ccccc1)NP(=O)(CCN(CCCC#N)CCn1cnc2c(=O)[nH]cnc21)N[C@@H](Cc1ccccc1)C(=O)OCC | 30 µM | 102 µM | 5.38 | 5.26 | 89 µM | – | –
7 | O=c1[nH]cnc2c1ncn2CCN(CCP(=O)(O)O)CC(O)CO (configuration not stated) | – | – | – | – | – | 5.30 | 5.42
8 | CCOC(=O)[C@H](Cc1ccccc1)NP(=O)(CCN(CCn1cnc2c(=O)[nH]cnc21)CCP(=O)(N[C@@H](Cc1ccccc1)C(=O)OCC)N[C@@H](Cc1ccccc1)C(=O)OCC)N[C@@H](Cc1ccccc1)C(=O)OCC | 79 µM | 48 µM | 5.51 | 5.57 | 48 µM | – | –
9 | CC(C)OC(=O)[C@H](Cc1ccccc1)NP(=O)(CCN(CCOCc1ccccc1)CCn1cnc2c(=O)[nH]cnc21)N[C@@H](Cc1ccccc1)C(=O)OC(C)C | 23 µM | 13 µM | 5.82 | 5.55 | 18 µM | – | –
10 | CCOC(=O)[C@H](Cc1ccccc1)NP(=O)(CCN(CCn1cnc2c(=O)[nH]cnc21)CP(=O)(N[C@@H](Cc1ccccc1)C(=O)OCC)N[C@@H](Cc1ccccc1)C(=O)OCC)N[C@@H](Cc1ccccc1)C(=O)OCC | 41 µM | 23 µM | 5.33 | 5.80 | 25 µM | – | –
11 | CCOC(=O)[C@H](Cc1ccccc1)NP(=O)(CCN(CCCC(=O)OC)CCn1cnc2c(=O)[nH]c(N)nc21)N[C@@H](Cc1ccccc1)C(=O)OCC | ≥ 232 µM | 234 µM | 5.07 | 5.24 | ≥ 246 µM | – | –
12 | CCOC(=O)[C@H](Cc1ccccc1)NP(=O)(CCN(CCn1cnc2c(=O)[nH]c(N)nc21)CCP(=O)(N[C@@H](Cc1ccccc1)C(=O)OCC)N[C@@H](Cc1ccccc1)C(=O)OCC)N[C@@H](Cc1ccccc1)C(=O)OCC | 144 µM | 51 µM | 5.20 | 5.13 | 53 µM | – | –
13 | CCOC(=O)[C@H](Cc1ccccc1)NP(=O)(CCN(CCn1cnc2c(=O)[nH]c(N)nc21)CP(=O)(N[C@@H](Cc1ccccc1)C(=O)OCC)N[C@@H](Cc1ccccc1)C(=O)OCC)N[C@@H](Cc1ccccc1)C(=O)OCC | > 300 µM | 65 µM | 4.98 | 5.34 | 56 µM | – | –
14 | O=c1[nH]cnc2c1ncn2CCN(CCOCc1ccccc1)CCP(=O)(O)O | – | – | – | – | – | 5.37 | 4.89
15 | CC(C)OC(=O)[C@H](Cc1ccccc1)NP(=O)(CCN(CCOCc1ccccc1)CCn1cnc2c(=O)[nH]c(N)nc21)N[C@@H](Cc1ccccc1)C(=O)OC(C)C | 20 µM | 17 µM | 5.80 | 5.54 | 23 µM | – | –
16 | Nc1nc2c(ncn2CCN(CCOCc2ccccc2)CCP(=O)(O)O)c(=O)[nH]1 | – | – | – | – | – | 5.62 | 5.72
